Experimental data from ChEMBL document CHEMBL3124924, “Bifunctional ethyl 2-amino-4-methylthiazole-5-carboxylate derivatives: synthesis and in vitro biological evaluation as antimicrobial and anticancer agents” (2014).
In brackets after ≈: the same amount, converted by molar mass. Activity calls are given as the source filed them. No cut-off for these calls is given here.

Legend:
Bacillus spizizenii [1] = test: Antibacterial activity against Bacillus subtilis ATCC 6633 assessed as growth inhibition at 1 mg/mL after 24 hrs by agar-cup diffusion method; assay type: functional; settings: ATCC 6633, 24 h, read-out: DIZ
Procedure, shortened: (§1)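 Agar-cup diffusion: 1 mL of 6 h broth culture seeded per 100 mL molten sterile agar at 45 °C and poured into plates. 8 mm cups cut, each filled with 0.1 mL of 1 mg/mL test solution. Incubated 37 °C for 24 h, 48 h for C. albicans. DMSO control per organism. Inhibition zone diameter in mm, mean of three measurements.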

Aspergillus niger = test: Antifungal activity against Aspergillus niger assessed as growth inhibition at 1 mg/mL after 24 hrs by agar-cup diffusion method; assay type: functional, organism-based; procedure, shortened: as §1
Bacillus spizizenii [2] = test: Antibacterial activity against Bacillus subtilis ATCC 6633 assessed as growth inhibition after 48 hrs by two-fold serial dilution assay; assay type: functional; settings: ATCC 6633, 48 h
Procedure, shortened: (§2)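 Twofold serial broth dilution run on compounds giving inhibition zones of 13 mm or more. Organisms pre-grown in suitable broth at 37 °C, 24 h for bacteria and 48 h for fungi. Dilution series 200, 100, 50, 25, 12.5, 6.25. Each 5 mL tube inoculated with 0.1 mL and incubated 37 °C for 48 h. Tubes scored for presence or absence of growth.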

Staphylococcus aureus [3] = test: Antibacterial activity against Staphylococcus aureus ATCC 6538 assessed as growth inhibition after 48 hrs by two-fold serial dilution assay; assay type: functional; settings: ATCC 6538, 48 h; procedure, shortened: as §2
Escherichia coli [4] = test: Antibacterial activity against Escherichia coli ATCC 25922 assessed as growth inhibition at 1 mg/mL after 24 hrs by agar-cup diffusion method; assay type: functional; settings: ATCC 25922, 24 h, read-out: DIZ; procedure, shortened: as §1
Pseudomonas aeruginosa [5] = test: Antibacterial activity against Pseudomonas aeruginosa ATCC 27853 assessed as growth inhibition at 1 mg/mL after 24 hrs by agar-cup diffusion method; assay type: functional; settings: ATCC 27853, 24 h, read-out: DIZ; procedure, shortened: as §1
Escherichia coli [6] = test: Bactericidal activity against Escherichia coli ATCC 25922 after 18 hrs; assay type: functional; settings: ATCC 25922, 18 h
Procedure, shortened: (§3)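 Continuation of the broth-dilution MIC test. A loopful from each tube without visible growth spread on a quarter of a Mueller-Hinton agar plate and incubated 18 h. Lowest concentration giving no growth on subculture taken as the MBC.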

Staphylococcus aureus [7] = test: Bactericidal activity against Staphylococcus aureus ATCC 6538 after 18 hrs; assay type: functional; settings: ATCC 6538, 18 h; procedure, shortened: as §3
Pseudomonas aeruginosa [8] = test: Antibacterial activity against Pseudomonas aeruginosa ATCC 27853 assessed as growth inhibition after 48 hrs by two-fold serial dilution assay; assay type: functional; settings: ATCC 27853, 48 h; procedure, shortened: as §2
Candida albicans [9] = test: Fungicidal activity against Candida albicans ATCC 10231 after 18 hrs; assay type: functional; settings: ATCC 10231, 18 h; procedure, shortened: as §3
Bacillus spizizenii [10] = test: Bactericidal activity against Bacillus subtilis ATCC 6633 after 18 hrs; assay type: functional; settings: ATCC 6633, 18 h; procedure, shortened: as §3
Escherichia coli [11] = test: Antibacterial activity against Escherichia coli ATCC 25922 assessed as growth inhibition after 48 hrs by two-fold serial dilution assay; assay type: functional; settings: ATCC 25922, 48 h; procedure, shortened: as §2
Staphylococcus aureus [12] = test: Antibacterial activity against Staphylococcus aureus ATCC 6538 assessed as growth inhibition at 1 mg/mL after 24 hrs by agar-cup diffusion method; assay type: functional; settings: ATCC 6538, 24 h, read-out: DIZ; procedure, shortened: as §1
Candida albicans [13] = test: Antifungal activity against Candida albicans ATCC 10231 assessed as growth inhibition after 48 hrs by two-fold serial dilution assay; assay type: functional; settings: ATCC 10231, 48 h; procedure, shortened: as §2
Candida albicans [14] = test: Antifungal activity against Candida albicans ATCC 10231 assessed as growth inhibition at 1 mg/mL after 48 hrs by agar-cup diffusion method; assay type: functional; settings: ATCC 10231, 48 h, read-out: DIZ; procedure, shortened: as §1
Pseudomonas aeruginosa [15] = test: Bactericidal activity against Pseudomonas aeruginosa ATCC 27853 after 18 hrs; assay type: functional; settings: ATCC 27853, 18 h; procedure, shortened: as §3

MIC (Bacillus spizizenii [2]) | MIC (Staphylococcus aureus [3]) | MIC (Pseudomonas aeruginosa [8]) | MIC (Escherichia coli [11]) | MIC (Candida albicans [13]) | Structure (SMILES) | zone of inhibition at 1000 µg/mL (Bacillus spizizenii [1]) | growth inhibition (GI) (Aspergillus niger) | zone of inhibition at 1000 µg/mL (Escherichia coli [4]) | zone of inhibition at 1000 µg/mL (Pseudomonas aeruginosa [5]) | MBC (Escherichia coli [6]) | MBC (Staphylococcus aureus [7]) | MFC (Candida albicans [9]) | MBC (Bacillus spizizenii [10]) | zone of inhibition at 1000 µg/mL (Staphylococcus aureus [12]) | zone of inhibition at 1000 µg/mL (Candida albicans [14]) | MBC (Pseudomonas aeruginosa [15])
25 µg/mL (≈ 73.7 µM) | 12.5 µg/mL (≈ 36.8 µM) | 100 µg/mL (≈ 295 µM) | 25 µg/mL (≈ 73.7 µM) | 25 µg/mL (≈ 73.7 µM) | CCOC(=O)c1sc(NC(=S)Nc2ccc(F)cc2)nc1C | > 13 mm | inactive | > 13 mm | > 13 mm | 25 µg/mL (≈ 73.7 µM) | 12.5 µg/mL (≈ 36.8 µM) | 50 µg/mL (≈ 147 µM) | 25 µg/mL (≈ 73.7 µM) | > 13 mm | > 13 mm | 100 µg/mL (≈ 295 µM)
100 µg/mL (≈ 319 µM) | 50 µg/mL (≈ 160 µM) |  |  | 100 µg/mL (≈ 319 µM) | CCOC(=O)c1sc(NC(=O)CN2CCOCC2)nc1C | > 13 mm | inactive | > 13 mm | > 13 mm |  | 50 µg/mL (≈ 160 µM) | 100 µg/mL (≈ 319 µM) | 100 µg/mL (≈ 319 µM) | > 13 mm | > 13 mm | 
